{"source": "paper PMC11605122", "about": "(Nature Communications, 2024)", "key": {"plasma insulin": {"experiment": "plasma insulin", "format": "in vivo, mouse", "conditions": "DIO mice, Fc-GLP1", "in_short": "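Plasma ALT was read with Reflotron strips and plasma TGs by colorimetric assay. Serum FGF21 and plasma adiponectin and insulin were measured by ELISA.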"}, "BAT, eWAT, iWAT": {"system": "BAT, eWAT, iWAT", "experiment": "UCP1 and TH protein", "format": "in vivo, mouse", "conditions": "DIO mice, Fc-GLP1"}, "[1]": {"experiment": "peptide concentration in plasma", "format": "in vivo, mouse", "conditions": "DIO mice, 24 h post-injection, 50 nmol/kg s.c., n = 6; cAMP bioassay", "in_short": "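Plasma activity was read in a cAMP assay on CHO cells expressing human GLP-1R, in HBSS pH 7.4 with 25 mM HEPES, 0.1% BSA and 0.5 mM IBMX. Serial dilutions were run in duplicate for 30 min at RT with HTRF detection. Standards were reference peptide spiked into 0.2% (final) naïve plasma. Sample ratio = sample EC50/reference EC50; concentration = known top concentration/ratio.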"}, "BAT skin temperature": {"experiment": "BAT skin temperature", "format": "in vivo, mouse", "conditions": "DIO mice, Fc-GLP1"}, "blood ketone bodies": {"experiment": "blood ketone bodies", "format": "in vivo, mouse", "conditions": "DIO mice, Fc-GLP1", "in_short": "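DIO mice were fed 60%-fat HFD from 8 weeks of age, for 12 weeks (males) or 24 weeks (females); one male cohort was housed at 30 °C. The test compound was given s.c. every 2 days in 50 mM sodium phosphate/300 mM mannitol pH 6.9. Glucose and ketone bodies were read in tail-vein blood.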"}, "[2]": {"system": "POMC neurons, arcuate nucleus", "experiment": "cFos-positive POMC neurons in ARC", "format": "in vivo, mouse", "conditions": "DIO mice, Fc-GLP1, 1 week", "in_short": "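Brain slices were blocked 2 h at RT in PBS with 1% BSA and 0.1% Triton X-100. They were incubated overnight at 4 °C with anti-POMC and anti-c-Fos, then with secondary antibodies in 1% BSA/PBS for 2 h at RT, protected from light.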"}, "plasma FFAs": {"experiment": "plasma FFAs", "format": "in vivo, mouse"}, "body weight, HFD-fed": {"experiment": "body weight, HFD-fed", "format": "in vivo, mouse", "conditions": "DIO mice, 1 week"}, "[3]": {"conditions": "cited from earlier work"}, "GCGR and GLP-1R": {"system": "GCGR and GLP-1R", "conditions": "vs cognate ligands; cited from earlier work"}, "[4]": {"conditions": "cited from earlier work", "remark": "listed apart in the source"}, "GCGR": {"system": "GCGR", "experiment": "block of glucagon-induced glucose elevation in lean mice", "format": "in vivo, mouse"}, "eWAT explants": {"system": "eWAT explants", "experiment": "lipolysis", "format": "cell-based, mouse", "conditions": "10 nM glucagon, 4 h"}, "[5]": {"conditions": "cited from earlier work", "remark": "listed apart in the source"}}, "note": "Entries after “also recorded” stand apart in the source; their conditions may differ."}
{"substance": "HGEGTFTSDVSSYLEGQAAKEFIAWLVKGG-linker-Fc [Fc-GLP1, reference compound]", "values": [{"measurement": "plasma insulin peak", "setting": "plasma insulin", "value": "a lower insulin peak"}, {"measurement": "UCP1 in BAT", "setting": "BAT, eWAT, iWAT", "value": "neither UCP1 nor BAT temperature were increased"}, {"measurement": "peptide plasma level", "setting": "[1]", "value": "105.1 ± 18.33", "unit": "nM"}, {"measurement": "BAT temperature", "setting": "BAT skin temperature", "value": "neither UCP1 nor BAT temperature were increased"}, {"measurement": "ketogenesis", "setting": "blood ketone bodies", "value": "ketogenesis was not elevated"}, {"measurement": "cFos positive POMC neurons", "setting": "[2]", "value": "an increase in cFos positive POMC neurons"}, {"measurement": "plasma FFAs", "setting": "plasma FFAs; DIO mice, Fc-GLP1, 6 h", "value": "elevation of FFAs was not observed"}, {"measurement": "loss of body weight", "setting": "body weight, HFD-fed; Fc-GLP1 50 nmol/kg", "value": "11.0 ± 0.46", "unit": "%"}]}
{"substance": "OXM: native peptide oxyntomodulin, activates both GLP-1R and GCGR", "values": [{"measurement": "half-life in circulation", "setting": "[3]", "value": "short half-life in circulation"}, {"measurement": "affinity to GLP-1R and GCGR", "setting": "GCGR and GLP-1R", "value": "reduced affinity compared with their cognate ligands"}]}
{"substance": "cotadutide", "values": [{"measurement": "liver metabolism, MASH and fibrosis", "setting": "[3]; C57BL/6J or ob/ob mice", "value": "more effective than obeticholic acid in improving liver metabolism and ameliorating MASH and fibrosis"}, {"measurement": "liver inflammation and adipocyte apoptosis", "setting": "[3]", "value": "decreased liver inflammation and apoptosis in adipocytes"}, {"measurement": "postprandial glucose, body weight, hepatic fat", "setting": "[4]; obese/overweight individuals, type 2 diabetes", "value": "improved postprandial glucose excursions and reduced body weight and hepatic fat"}, {"measurement": "glycemia, body weight, MASLD", "setting": "[4]; phase 2b trial", "value": "reduced glycemia and body weight and improved metabolic-dysfunction associated steatotic liver disease (MASLD)"}]}
{"substance": "des-His1-[Glu9]-Glucagon (1-29) amide [GCGRant, reference compound]", "values": [{"measurement": "body weight loss", "setting": "body weight, HFD-fed; GCGRant alone (1 mg/kg i.p. daily)", "value": "6.8 ± 0.46", "unit": "%"}, {"measurement": "block of glucagon effect on glucose", "setting": "GCGR", "value": "able to block the effect of glucagon in elevating glucose levels in lean mice"}]}
{"substance": "glucagon: native GCGR ligand", "values": [{"measurement": "lipolysis", "setting": "eWAT explants", "value": "increased lipolysis in eWAT explants"}, {"measurement": "circulating FFAs / lipolysis", "setting": "plasma FFAs; lean mice, glucagon (100 nmol/kg), 1 h", "value": "this effect was not detected at 1 h; also recorded: did not increase lipolysis at 1 h"}, {"measurement": "circulating FFAs", "setting": "plasma FFAs; lean mice, glucagon, 6 h post-injection", "value": "an increase of circulating FFAs at 6 h post-injection"}, {"measurement": "FFA concentration, supraphysiological administration", "setting": "[5]", "value": "increased FFA concentration"}, {"measurement": "plasma FFAs, physiological doses", "setting": "[5]; humans", "value": "did not find elevation in plasma FFAs in humans"}, {"measurement": "lipolysis ex vivo in WAT explants", "setting": "[5]; wild-type or adipocyte-specific GCGR-deficient mice, 1 h", "value": "lack of effect of glucagon in lipolysis ex vivo in WAT explants"}]}
